Data on six molecules can be found in ChEMBL document CHEMBL1127424, “7-azetidinylquinolones as antibacterial agents. 2. Synthesis and biological activity of 7-(2,3-disubstituted-1-azetidinyl)-4-oxoquinoline- and -1,8-naphthyridine-3-carboxylic acids. Properties and structure-activity relationships of quinolones with an azetidine moiety” (J Med Chem, 1994).

The structures appear in SMILES notation. Converted amounts (≈) assume the structure as drawn.

By MIC is commonly meant the least concentration at which growth counts as inhibited. In general, ED50 refers to the midpoint of the dose-response relation. The term AUC denotes the area under the concentration-time curve, a measure of exposure.

In one data set the test system is Proteus vulgaris. The experiment in a line: In vitro minimum inhibitory concentration for Proteus vulgaris ATCC 8427. It is filed as functional. Summed up: (§1)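 Serial 2-fold agar dilution in Mueller Hinton medium, run alongside a reference quinolone. Inoculum adjusted to 10⁸ cfu/mL; compound range 0.007–16 μg/mL.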
In data set [1] the test system is Mus musculus. Nature of the data set: Evaluation of efficacy on systemic infections Escherichia coli HM-42, after oral administration in mice. It counts as functional. In short, it runs like this:
(§2)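 Single oral dose given immediately after infection, one of four doses per group, chosen from in vitro activity. Survival scored after one week. ED50 (total mg/kg protecting 50%) interpolated from survival rates.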

The test system of the next data set is Enterococcus faecalis. The experiment in a line: In vitro minimum inhibitory concentration for Streptococcus faecalis ATCC 10541. It is filed as functional. Summed up:
as §1

In the next data set the test system is Enterobacter cloacae. The experiment in a line: In vitro minimum inhibitory concentration for Enterobacter cloacae ATCC 23355. It counts as functional.
The next data set relates to Klebsiella pneumoniae. The experiment in a line: In vitro minimum inhibitory concentration to inhibit Klebsiella pneumoniae ATCC 10031. It counts as functional. In short, it runs like this:
as §1

In a further data set the test system is Bacillus cereus. The experiment in a line: In vitro minimum inhibitory concentration for Bacillus cereus ATCC 11778. It counts as functional. In short, it runs like this: as §1
Data set [2] deals with Mus musculus. The experiment in a line: Evaluation of efficacy on systemic infections Pseudomonas aeruginosa HS-116, after oral administration in mice. It is filed as functional. Summed up: as §2
A further data set deals with Staphylococcus aureus. The experiment in a line: In vitro minimum inhibitory concentration for Staphylococcus aureus ATCC 25178. It counts as functional. In short, it runs like this: as §1
In a further data set the test system is Bacillus subtilis. The experiment in a line: In vitro minimum inhibitory concentration for Bacillus subtilis ATCC 6633. It is filed as functional. Summed up: as §1
A further data set concerns Morganella morganii. The experiment in a line: In vitro minimum inhibitory concentration for Morganella morganii ATCC 8019. It is filed as functional. In short, it runs like this: as §1
In another data set the test system is Pseudomonas aeruginosa. The experiment in a line: In vitro minimum inhibitory concentration for Pseudomonas aeruginosa ATCC 10145. It counts as functional. In short, it runs like this: as §1
Data set [3] can be described thus: AUC (0-4 hr) ug/ml/h. Details: time < 4 hr; concentration or dose not given beside the values. It is filed as ADME, cell-free. Conditions: plasma. Summed up: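 Mice dosed once orally at 50 mg/kg; blood taken from groups of six mice at 0.5, 1, 2 and 4 h. Serum drug assayed by disk agar diffusion bioassay (Bacillus subtilis ATCC 6633 on Seed Agar, 37 °C, 18 h), giving total activity.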

The test system of another data set is Escherichia coli. The experiment in a line: In vitro minimum inhibitory concentration for Escherichia coli ATCC 10799. It counts as functional. Summed up: as §1
Data set [4] can be described thus: HPLC capacity factor (k'). It is filed as ADME. In short, it runs like this: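 Ion-pair reversed-phase HPLC on ODS-2 (10 μm) at 45 °C. Mobile phase: 10 mM sodium heptanesulfonate plus 50 mM KH2PO4 (pH 3.5)–methanol 45:55, 1 mL/min. Samples at 100 μg/mL in DMF, injected in duplicate, UV 280 nm. k' = (tR − t0)/t0.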
Data set [5] relates to Staphylococcus epidermidis. Nature of the data set: In vitro minimum inhibitory concentration for Staphylococcus epidermidis ATCC 155-1. It is filed as functional. In short, it runs like this: as §1
In data set [6] the test system is Mus musculus. The experiment in a line: Evaluation of efficacy on systemic infections Staphylococcus aureus HS-93, after oral administration in mice. It is filed as functional. Summed up:
as §2

Data set [7] in a line: Solubility (buffer pH 7.4). It counts as physicochemical. Conditions: read-out: S. In short, it runs like this: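 Excess solid shaken in 0.05 M phosphate buffer pH 7.4 for 24 h at 25 °C. Suspension filtered through 0.22 μm, discarding the first portion. Filtrate diluted in 0.1 N HCl or 0.1 N NaOH and read by UV at the compound's absorbance maximum.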

In the case of `C[C@@H]1[C@@H](CN)CN1c1cc2c(cc1F)c(=O)c(C(=O)O)cn2C1CC1`, the MIC with Proteus vulgaris stood at 1 µg/mL (≈ 2.9 µM); against Enterococcus faecalis it was 1 µg/mL (≈ 2.9 µM); in the data set with Enterobacter cloacae, 0.12 µg/mL (≈ 0.347 µM); in the data set on Klebsiella pneumoniae, 0.06 µg/mL (≈ 0.174 µM); in the data set on Bacillus cereus, 1 µg/mL (≈ 2.9 µM); against Staphylococcus aureus it was 0.25 µg/mL (≈ 0.724 µM). Moreover, the minimum inhibitory concentration (MIC) against Bacillus subtilis turned out to be 0.06 µg/mL (≈ 0.174 µM); with Morganella morganii, 1 µg/mL (≈ 2.9 µM); with Pseudomonas aeruginosa, 2 µg/mL (≈ 5.79 µM); with Escherichia coli, 0.12 µg/mL (≈ 0.347 µM); in [5], 0.25 µg/mL (≈ 0.724 µM). Moreover, the ED50 in the data set with Mus musculus [1] was 60.5 mg/kg; in the data set with Mus musculus [2] it was 355 mg/kg; with Mus musculus [6] it was 95 mg/kg. The molecule also gave an AUC in [3] of 0 ng·h/mL. In data set [4], the “Log k'” value is listed as -0.0607.

In the case of `C[C@H]1N(c2cc3c(cc2F)c(=O)c(C(=O)O)cn3C2CC2)C[C@]1(C)N`, the MIC was 0.25 µg/mL (≈ 0.724 µM) with Proteus vulgaris; 2 µg/mL (≈ 5.79 µM) against Enterococcus faecalis; 0.015 µg/mL (≈ 0.0434 µM) with Enterobacter cloacae; 0.03 µg/mL (≈ 0.0869 µM) in the data set with Klebsiella pneumoniae; 0.25 µg/mL (≈ 0.724 µM) in the data set with Bacillus cereus; 0.25 µg/mL (≈ 0.724 µM) in the data set with Staphylococcus aureus. For the same molecule, the MIC in the data set with Bacillus subtilis is 0.015 µg/mL (≈ 0.0434 µM); in the data set on Morganella morganii, 0.06 µg/mL (≈ 0.174 µM); in the data set on Pseudomonas aeruginosa it was 2 µg/mL (≈ 5.79 µM); with Escherichia coli, 0.06 µg/mL (≈ 0.174 µM); in [5] it was 0.12 µg/mL (≈ 0.347 µM). Also, the solubility in data set [7] amounted to 1.3 µg/mL (≈ 3.76 µM). In addition, the AUC in data set [3] came to 3800 ng·h/mL. In addition, the “Log k'” value in [4] was determined as 0.1421.

In the case of `C[C@H]1[C@H](N)CN1c1cc2c(cc1F)c(=O)c1c(=O)[nH]sc1n2C1CC1`, the MIC against Proteus vulgaris came out at 0.12 µg/mL (≈ 0.333 µM); against Enterococcus faecalis, 0.25 µg/mL (≈ 0.694 µM); against Enterobacter cloacae it was 0.015 µg/mL (≈ 0.0416 µM); against Klebsiella pneumoniae it was 0.015 µg/mL (≈ 0.0416 µM); in the data set on Bacillus cereus, 0.06 µg/mL (≈ 0.166 µM); in the data set on Staphylococcus aureus, 0.06 µg/mL (≈ 0.166 µM). In addition, the minimum inhibitory concentration (MIC) was 0.015 µg/mL (≈ 0.0416 µM) in the data set with Bacillus subtilis; 0.03 µg/mL (≈ 0.0832 µM) in the data set with Morganella morganii; 0.25 µg/mL (≈ 0.694 µM) in the data set with Pseudomonas aeruginosa; 0.03 µg/mL (≈ 0.0832 µM) with Escherichia coli; 0.03 µg/mL (≈ 0.0832 µM) in data set [5]. This molecule gave an AUC in data set [3] of 16200 ng·h/mL. Also, in data set [4], the “Log k'” value is given as 0.065.

Regarding `C[C@H]1[C@H](N)CN1c1cc2c(cc1F)c(=O)c(C(=O)O)cn2-c1ccc(F)cc1`, the MIC was determined as 0.25 µg/mL (≈ 0.649 µM) against Proteus vulgaris; 0.5 µg/mL (≈ 1.3 µM) against Enterococcus faecalis; 0.06 µg/mL (≈ 0.156 µM) in the data set on Enterobacter cloacae; 0.015 µg/mL (≈ 0.0389 µM) against Klebsiella pneumoniae; 0.25 µg/mL (≈ 0.649 µM) in the data set with Bacillus cereus; 0.25 µg/mL (≈ 0.649 µM) in the data set on Staphylococcus aureus. The MIC against Bacillus subtilis turned out to be 0.06 µg/mL (≈ 0.156 µM); against Morganella morganii it was 0.06 µg/mL (≈ 0.156 µM); with Pseudomonas aeruginosa, 1 µg/mL (≈ 2.59 µM); in the data set with Escherichia coli, 0.12 µg/mL (≈ 0.311 µM); in [5], 0.25 µg/mL (≈ 0.649 µM). In addition, the figures for the ED50 in the data set on Mus musculus [1], in the data set with Mus musculus [2] and in the data set with Mus musculus [6] were 2.9 mg/kg, 109 mg/kg and 7.5 mg/kg, respectively. Further, the area under the curve (AUC) in [3] stood at 16900 ng·h/mL. Also, in data set [4], the “Log k'” value worked out at 0.0755.

As for `C[C@H]1[C@H](N)CN1c1c(F)cc2c(=O)c(C(=O)O)cn(-c3ccc(F)cc3)c2c1Cl`, the minimum inhibitory concentration (MIC) in the data set with Proteus vulgaris was determined as 0.25 µg/mL (≈ 0.596 µM); against Enterococcus faecalis it was 0.25 µg/mL (≈ 0.596 µM); with Enterobacter cloacae, 0.06 µg/mL (≈ 0.143 µM); in the data set on Klebsiella pneumoniae, 0.03 µg/mL (≈ 0.0715 µM); against Bacillus cereus it was 0.03 µg/mL (≈ 0.0715 µM); against Staphylococcus aureus it was 0.03 µg/mL (≈ 0.0715 µM). For the same molecule, the MIC against Bacillus subtilis was 0.03 µg/mL (≈ 0.0715 µM); against Morganella morganii, 0.06 µg/mL (≈ 0.143 µM); in the data set with Pseudomonas aeruginosa it was 0.25 µg/mL (≈ 0.596 µM); in the data set on Escherichia coli it was 0.06 µg/mL (≈ 0.143 µM); in [5], 0.06 µg/mL (≈ 0.143 µM). The ED50 in the data set with Mus musculus [1] came to 3.6 mg/kg; with Mus musculus [2], 37.9 mg/kg; in the data set on Mus musculus [6] it was 1.3 mg/kg. Besides, the “Log k'” value in data set [4] was 0.2581.

As to `C[C@H]1[C@H](N)CN1c1nc2c(cc1F)c(=O)c(C(=O)O)cn2C(C)(C)C`, the MIC is 0.25 µg/mL (≈ 0.718 µM) in the data set with Proteus vulgaris; 1 µg/mL (≈ 2.87 µM) in the data set on Enterococcus faecalis; 0.06 µg/mL (≈ 0.172 µM) in the data set with Enterobacter cloacae; 0.015 µg/mL (≈ 0.0431 µM) in the data set with Klebsiella pneumoniae; 0.12 µg/mL (≈ 0.344 µM) in the data set on Bacillus cereus; 0.12 µg/mL (≈ 0.344 µM) against Staphylococcus aureus. The MIC against Bacillus subtilis stood at 0.015 µg/mL (≈ 0.0431 µM); against Morganella morganii, 0.12 µg/mL (≈ 0.344 µM); against Pseudomonas aeruginosa, 2 µg/mL (≈ 5.74 µM); in the data set on Escherichia coli, 0.06 µg/mL (≈ 0.172 µM); in [5], 0.12 µg/mL (≈ 0.344 µM). Besides, the area under the curve (AUC) in [3] came to 16500 ng·h/mL. For the same molecule, the “Log k'” value in data set [4] was determined as 0.1644.
